{"source": "paper PMC2692502", "about": "(Journal of Antimicrobial Chemotherapy, 2009)", "key": {"[1]": {"assay": "Study 2: single- and multiple-dose pharmacokinetics of the 2 min iv injection", "type": "in vivo, human", "conditions": "for Ratio of 6 mg/kg:4 mg/kg daptomycin (95% CI), AUC0–tau (dose-normalized) / Ratio of 6 mg/kg:4 mg/kg daptomycin (95% CI), Ae0–tau (dose-normalized), cumulative amount of unchanged daptomycin excreted in urine / Ratio of 6 mg/kg:4 mg/kg daptomycin (95% CI), CL / Ratio of 6 mg/kg:4 mg/kg daptomycin (95% CI), Cmax (dose-normalized): 6 mg/kg n = 12, 4 mg/kg n = 8, 2 min iv injection; for clearance: CL; for Tmax: median (range); for Vd: V; for dose excreted: urine", "summary_of_the_method": "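Healthy adults were randomized single-blind to 6 or 4 mg/kg test compound or placebo as a 2 min peripheral iv injection by syringe driver, once daily for 7 days. Heparinized blood was drawn on days 1 and 7, from predose to 24 h after injection start, plus 36 and 48 h on day 7. Total plasma drug was measured by HPLC (LLOQ 3 mg/L). Non-compartmental analysis gave AUC by the trapezoidal rule and CL, reported as arithmetic means.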"}, "[2]": {"conditions": "cited from earlier work"}, "[3]": {"assay": "Study 2: safety and tolerability", "type": "in vivo, human", "conditions": "Study 2, 4 mg/kg 2 min iv injection once daily for 7 days, n = 8", "summary_of_the_method": "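Healthy adults (24 enrolled) were randomized 3:2:1 in a single-blind, placebo-controlled, parallel-group design. Groups received test compound 6 mg/kg, 4 mg/kg or placebo as a 2 min peripheral iv injection by syringe driver, once daily for 7 days. All subjects entered the safety analysis. The investigator graded AEs for relatedness (not, unlikely, possibly, probably) and severity. Tabulated AEs were possibly or probably related. Follow-up was 9–11 days after last dose.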"}, "[4]": {"conditions": "Study 2, day 1, geometric mean ratio"}, "[5]": {"conditions": "Study 2, day 7, 6 mg/kg 2 min iv injection once daily, plasma, arithmetic mean (SD), n = 12, SD"}, "[6]": {"conditions": "Study 2, day 7, geometric mean ratio"}, "[7]": {"conditions": "both, human, plasma, iv, 4 mg/kg, Study 2, day 1, 4 mg/kg 2 min iv injection, plasma, arithmetic mean (SD), n = 8, SD"}, "[8]": {"conditions": "both, human, plasma, iv, 4 mg/kg, Study 2, day 7, 4 mg/kg 2 min iv injection once daily, plasma, arithmetic mean (SD), n = 8, SD"}, "[9]": {"conditions": "both, human, plasma, iv, 4 mg/kg, SD"}}}
{"smiles": "CCCCCCCCCC(=O)N[C@@H](Cc1c[nH]c2ccccc12)C(=O)N[C@H](CC(N)=O)C(=O)N[C@@H](CC(=O)O)C(=O)N[C@@H]1C(=O)NCC(=O)N[C@@H](CCCN)C(=O)N[C@@H](CC(=O)O)C(=O)N[C@H](C)C(=O)N[C@@H](CC(=O)O)C(=O)NCC(=O)N[C@H](CO)C(=O)N[C@@H]([C@H](C)CC(=O)O)C(=O)N[C@@H](CC(=O)c2ccccc2N)C(=O)O[C@@H]1C", "note": "[daptomycin]", "values": [{"measurement": "steady-state concentrations achieved by", "setting": "[1]; Study 2, both treatment groups (6 mg/kg and 4 mg/kg), 2 min iv injection once daily, data not shown", "result": "third daily dose"}, {"measurement": "AUC0–∞", "setting": "[1]; Study 2, day 1, 6 mg/kg 2 min iv injection, healthy adult volunteers, plasma, HPLC, non-compartmental, arithmetic mean (SD), n = 12, SD", "result": "690.37 (68.83) mg·h/L"}, {"measurement": "CL", "setting": "[1]; Study 2, day 1, 6 mg/kg 2 min iv injection, plasma, arithmetic mean (SD), n = 12, SD", "result": "0.0088 (0.0009) L/h/kg"}, {"measurement": "Ratio of 6 mg/kg:4 mg/kg daptomycin (95% CI), AUC0–tau (dose-normalized)", "setting": "[1]; [4]", "result": "1.02 (0.87–1.2)"}, {"measurement": "Ratio of 6 mg/kg:4 mg/kg daptomycin (95% CI), Ae0–tau (dose-normalized), cumulative amount of unchanged daptomycin excreted in urine", "setting": "[1]; [4]", "result": "0.95 (0.72–1.25)"}, {"measurement": "Ratio of 6 mg/kg:4 mg/kg daptomycin (95% CI), CL", "setting": "[1]; [4]", "result": "1.00 (0.85–1.18)"}, {"measurement": "Ratio of 6 mg/kg:4 mg/kg daptomycin (95% CI), Cmax (dose-normalized)", "setting": "[1]; [4]", "result": "1.14 (0.97–1.3)"}, {"measurement": "V", "setting": "[1]; [5]", "result": "0.107 (0.011) L/kg"}, {"measurement": "t1/2", "setting": "[1]; [5]", "result": "8.65 (0.63) h"}, {"measurement": "Ratio of 6 mg/kg:4 mg/kg daptomycin (95% CI), AUC0–tau (dose-normalized)", "setting": "[1]; [6]", "result": "0.99 (0.87–1.12)"}, {"measurement": "Ratio of 6 mg/kg:4 mg/kg daptomycin (95% CI), Ae0–tau (dose-normalized), cumulative amount of unchanged daptomycin excreted in urine", "setting": "[1]; [6]", "result": "0.88 (0.69–1.11)"}, {"measurement": "Ratio of 6 mg/kg:4 mg/kg daptomycin (95% CI), CL", "setting": "[1]; [6]", "result": "1.01 (0.9–1.15)"}, {"measurement": "Ratio of 6 mg/kg:4 mg/kg daptomycin (95% CI), Cmax (dose-normalized)", "setting": "[1]; [6]", "result": "0.97 (0.82–1.16)"}, {"measurement": "clearance", "setting": "[1]; [7]", "result": 0.15, "unit": "mL/min/kg"}, {"measurement": "clearance", "setting": "[1]; [8]", "result": 0.143, "unit": "mL/min/kg"}, {"measurement": "Cmax", "setting": "[1]; both, human, plasma, iv, 4 mg/kg, Study 2, day 1, 4 mg/kg 2 min iv injection, plasma, HPLC, arithmetic mean (SD), n = 8, SD", "result": 56.8, "unit": "µg/mL"}, {"measurement": "Cmax", "setting": "[1]; both, human, plasma, iv, 4 mg/kg, Study 2, day 7, 4 mg/kg 2 min iv injection once daily, plasma, HPLC, arithmetic mean (SD), n = 8, SD", "result": 62.8, "unit": "µg/mL"}, {"measurement": "Tmax", "setting": "[1]; both, human, plasma, iv, 4 mg/kg, Study 2, day 1, 4 mg/kg 2 min iv injection, plasma, n = 8", "result": 8.4, "unit": "min"}, {"measurement": "Tmax", "setting": "[1]; both, human, plasma, iv, 4 mg/kg, Study 2, day 7, 4 mg/kg 2 min iv injection once daily, plasma, n = 8", "result": 15, "unit": "min"}, {"measurement": "Vd", "setting": "[1]; [7]", "result": 0.116, "unit": "L/kg"}, {"measurement": "Vd", "setting": "[1]; [8]", "result": 0.109, "unit": "L/kg"}, {"measurement": "half-life", "setting": "[1]; both, human, plasma, iv, 4 mg/kg, t1/2, Study 2, day 1, 4 mg/kg 2 min iv injection, plasma, arithmetic mean (SD), n = 8, SD", "result": 545, "unit": "min"}, {"measurement": "half-life", "setting": "[1]; both, human, plasma, iv, 4 mg/kg, t1/2, Study 2, day 7, 4 mg/kg 2 min iv injection once daily, plasma, arithmetic mean (SD), n = 8, SD", "result": 536, "unit": "min"}, {"measurement": "AUC(0-inf)", "setting": "[1]; [9]", "result": 468, "unit": "µg·h/mL"}, {"measurement": "AUC(0-t)", "setting": "[1]; [9]", "result": 475, "unit": "µg·h/mL"}, {"measurement": "clearance", "setting": "[1]; both, human, plasma, iv, 6 mg/kg, Study 2, day 7, 6 mg/kg 2 min iv injection once daily, plasma, arithmetic mean (SD), n = 12, SD", "result": 0.145, "unit": "mL/min/kg"}, {"measurement": "Cmax", "setting": "[1]; both, human, plasma, iv, 6 mg/kg, Study 2, day 1, 6 mg/kg 2 min iv injection, plasma, HPLC, arithmetic mean (SD), n = 12, SD", "result": 97.5, "unit": "µg/mL"}, {"measurement": "Cmax", "setting": "[1]; both, human, plasma, iv, 6 mg/kg, Study 2, day 7, 6 mg/kg 2 min iv injection once daily, plasma, HPLC, arithmetic mean (SD), n = 12, SD", "result": 91.8, "unit": "µg/mL"}, {"measurement": "Tmax", "setting": "[1]; both, human, plasma, iv, 6 mg/kg, Study 2, day 1, 6 mg/kg 2 min iv injection, plasma, n = 12", "result": 1.8, "unit": "min"}, {"measurement": "Tmax", "setting": "[1]; both, human, plasma, iv, 6 mg/kg, Study 2, day 7, 6 mg/kg 2 min iv injection once daily, plasma, n = 12", "result": 15, "unit": "min"}, {"measurement": "Vd", "setting": "[1]; both, human, plasma, iv, 6 mg/kg, Study 2, day 1, 6 mg/kg 2 min iv injection, plasma, arithmetic mean (SD), n = 12, SD", "result": 0.106, "unit": "L/kg"}, {"measurement": "half-life", "setting": "[1]; both, human, plasma, iv, 6 mg/kg, t1/2, Study 2, day 1, 6 mg/kg 2 min iv injection, plasma, arithmetic mean (SD), n = 12, SD", "result": 506, "unit": "min"}, {"measurement": "AUC(0-t)", "setting": "[1]; both, human, plasma, iv, 6 mg/kg, SD", "result": 701, "unit": "µg·h/mL"}, {"measurement": "dose excreted", "setting": "[1]; both, human, iv, 4 mg/kg, SD", "result": 54.3, "unit": "%"}, {"measurement": "dose excreted", "setting": "[1]; both, human, iv, 6 mg/kg, SD", "result": 56.7, "unit": "%"}, {"measurement": "steady state reached by", "setting": "[2]; 30 min iv infusion, independent of dose", "result": "≤ 3", "unit": "days"}, {"measurement": "volume of distribution (V)", "setting": "[2]; average", "result": "~0.1", "unit": "L/kg"}, {"measurement": "Subjects with at least one adverse event possibly or probably related to study drug: Any adverse event", "setting": "[3]", "result": "2 (25) n (%)"}, {"measurement": "Subjects with related adverse event: Gastrointestinal disorders", "setting": "[3]", "result": "1 (13) n (%)"}, {"measurement": "Subjects with related adverse event: Infections and infestations", "setting": "[3]", "result": "0 n (%)"}, {"measurement": "Subjects with related adverse event: Nervous system disorders", "setting": "[3]", "result": "1 (13) n (%)"}, {"measurement": "Subjects with related adverse event: dizziness", "setting": "[3]", "result": "0 n (%)"}, {"measurement": "Subjects with related adverse event: dizziness postural", "setting": "[3]", "result": "0 n (%)"}, {"measurement": "Subjects with related adverse event: flatulence", "setting": "[3]", "result": "1 (13) n (%)"}, {"measurement": "Subjects with related adverse event: headache", "setting": "[3]", "result": "0 n (%)"}, {"measurement": "Subjects with related adverse event: lethargy", "setting": "[3]", "result": "1 (13) n (%)"}, {"measurement": "Subjects with related adverse event: nausea", "setting": "[3]", "result": "0 n (%)"}, {"measurement": "Subjects with related adverse event: pain in extremity", "setting": "[3]", "result": "1 (13) n (%)"}, {"measurement": "Subjects with related adverse event: paraesthesia", "setting": "[3]", "result": "0 n (%)"}, {"measurement": "Subjects with related adverse event: upper respiratory tract infection", "setting": "[3]", "result": "0 n (%)"}, {"measurement": "subjects with erythema (local injection-site reaction)", "setting": "[3]", "result": "five subjects"}]}
